Data on 15 molecules can be found in ChEMBL document CHEMBL3352152, “Indolylmethylene benzo[h]thiazolo[2,3-b]quinazolinones: synthesis, characterization and evaluation of anticancer and antimicrobial activities” (Bioorg Med Chem Lett, 2014).

Structures are written as SMILES. A value given as a limit tells only on which side of the number the result lay.

As a reminder, the IC50 is the concentration that gives 50% inhibition.

One experiment concerns Candida albicans. Description: Antifungal activity against Candida albicans MTCC 183 at 150 ug/ml after 48 hrs by agar well diffusion method. The format is functional. As to conditions: MTCC 183, 48 h, read-out: IZ. The method, boiled down:
(§1)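 Antifungal screen by agar well diffusion against C. albicans, C. glabrata, A. niger and A. parasiticus. Clotrimazole was the standard drug. Activity was recorded as zone of inhibition (ZOI, mm).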
On the technique in general: In agar diffusion tests the substance spreads into inoculated agar from a disc or well.

In the next experiment the test system is Nakaseomyces glabratus. Description: Antifungal activity against Candida glabrata MTCC3019 at 150 ug/ml after 48 hrs by agar well diffusion method. The settings on record: MTCC3019, 48 h, read-out: IZ. The format is functional. The method, boiled down:
as §1

The next experiment concerns Aspergillus niger. Description: Antifungal activity against Aspergillus niger MTCC 282 at 150 ug/ml after 48 hrs by agar well diffusion method. The format is functional. As to conditions: MTCC 282, 48 h, read-out: IZ. The gist of the method: as §1
In another experiment the test system is Aspergillus parasiticus. Description: Antifungal activity against Aspergillus parasiticus MTCC 8850 at 150 ug/ml after 48 hrs by agar well diffusion method. The format is functional. The settings on record: MTCC 8850, 48 h, read-out: IZ. The method, boiled down: as §1
A further experiment concerns MCF7. Description: Anticancer activity against human MCF7 cells assessed as cell viability after 48 hrs by MTT microcultured tetrazolium assay. As to conditions: MCF7, 48 h. The format is functional, cell-based. The method, boiled down: (§2)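 MTT-microcultured tetrazolium viability read-out in MCF-7 and HepG2 cells exposed to test samples. Surviving fraction was plotted against drug concentration to give survival curves, and IC50 was taken from these curves.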

For a further experiment, the system named is HepG2. Briefly: Anticancer activity against human HepG2 cells assessed as cell viability after 48 hrs by MTT microcultured tetrazolium assay. The format is functional, cell-based. As to conditions: HepG2, 48 h. The method, boiled down:
as §2
(Tetrazolium assays rely on reduction of a dye to a coloured formazan, in cell work by metabolically active cells.)

A further experiment relates to Staphylococcus aureus. Description: Antibacterial activity against Staphylococcus aureus MTCC 96 at 150 ug/ml after 24 hrs by agar well diffusion assay. The format is functional. The settings on record: MTCC 96, 24 h, read-out: IZ. The gist of the method:
(§3)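 Agar well diffusion screen against the two Gram-positive strains (S. aureus, S. pyogenes) and the two Gram-negative strains (P. aeruginosa, K. pneumoniae). Streptomycin was the reference drug. Activity was read as zone of inhibition (mm).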

Another experiment deals with Streptococcus pyogenes. Description: Antibacterial activity against Streptococcus pyogenes MTCC 1926 at 150 ug/ml after 24 hrs by agar well diffusion assay. The settings on record: MTCC 1926, 24 h, read-out: IZ. The format is functional. The method, boiled down: as §3
The next experiment deals with Klebsiella pneumoniae. Description: Antibacterial activity against Klebsiella pneumoniae MTCC 109 at 150 ug/ml after 24 hrs by agar well diffusion assay. The settings on record: MTCC 109, 24 h, read-out: IZ. The format is functional. The gist of the method: as §3
In a further experiment the test system is Pseudomonas aeruginosa. Description: Antibacterial activity against Pseudomonas aeruginosa MTCC 4673 at 150 ug/ml after 24 hrs by agar well diffusion assay. The format is functional. As to conditions: MTCC 4673, 24 h, read-out: IZ. The method, boiled down:
as §3

Consider `COc1ccc(C2C3=C(N=c4s/c(=C\c5c(C)[nH]c6ccccc56)c(=O)n42)c2ccc(OC)cc2CC3)cc1` (stereo unspecified), for which the zone of inhibition at 150 µg/mL in the experiment with Candida albicans came to 8 mm; in the experiment on Nakaseomyces glabratus it was 8 mm; with Aspergillus niger, 8 mm; in the experiment on Aspergillus parasiticus, 10 mm; in the experiment with Staphylococcus aureus, 8 mm; in the experiment on Streptococcus pyogenes it was 8 mm. The zone of inhibition at 150 µg/mL in the experiment with Klebsiella pneumoniae and with Pseudomonas aeruginosa was 8 mm each time. Moreover, the figures for the concentration for half-maximal inhibition (IC50) with MCF7 and in the experiment with HepG2 were 112 µM and above 200 µM, respectively.

With `O=c1/c(=C/c2c[nH]c3ccccc23)sc2n1C(c1cccc([N+](=O)[O-])c1)C1=C(N=2)c2ccccc2CC1` (stereo unspecified), the zone of inhibition at 150 µg/mL in the experiment on Candida albicans worked out at 8 mm; with Nakaseomyces glabratus, 10 mm; in the experiment on Aspergillus niger, 12 mm; in the experiment with Aspergillus parasiticus, 12 mm; in the experiment on Staphylococcus aureus it was 8 mm; in the experiment with Streptococcus pyogenes it was 8 mm. The zone of inhibition at 150 µg/mL in the experiment on Klebsiella pneumoniae and in the experiment with Pseudomonas aeruginosa was 8 mm each time. Besides, the values for the concentration for half-maximal inhibition (IC50) in the experiment on MCF7 and in the experiment on HepG2 were above 200 µM and 199 µM, respectively.

Regarding `O=c1/c(=C/c2c[nH]c3ccc(Br)cc23)sc2n1C(c1ccc(Cl)cc1)C1=C(N=2)c2ccccc2CC1` (stereo unspecified), the zone of inhibition at 150 µg/mL is 8 mm in the experiment on Candida albicans; 10 mm in the experiment on Nakaseomyces glabratus; 8 mm with Aspergillus niger; 8 mm in the experiment on Aspergillus parasiticus; 13 mm in the experiment with Staphylococcus aureus; 8 mm in the experiment with Streptococcus pyogenes. Further, the zone of inhibition at 150 µg/mL came to 8 mm in the experiment on Klebsiella pneumoniae and 15 mm in the experiment with Pseudomonas aeruginosa. Moreover, the IC50 in the experiment on MCF7 is 18.9 µM; with HepG2, 13.7 µM.

Consider `COc1ccc(C2C3=C(N=c4s/c(=C\c5c[nH]c6ccc(OC)cc56)c(=O)n42)c2ccc(OC)cc2CC3)cc1` (stereo unspecified), for which the zone of inhibition at 150 µg/mL was found to be 8 mm in the experiment on Candida albicans; 8 mm in the experiment on Nakaseomyces glabratus; 14 mm in the experiment on Aspergillus niger; 10 mm in the experiment on Aspergillus parasiticus; 8 mm in the experiment on Staphylococcus aureus; 8 mm with Streptococcus pyogenes. The zone of inhibition at 150 µg/mL in the experiment with Klebsiella pneumoniae and with Pseudomonas aeruginosa was 8 mm each time. The IC50 with MCF7 came out at 30.6 µM; with HepG2 it was 57.5 µM.

With `COc1ccc2c(c1)CCC1=C2N=c2s/c(=C\c3c[nH]c4ccccc34)c(=O)n2C1c1ccc(Cl)cc1` (stereo unspecified), the zone of inhibition at 150 µg/mL in the experiment with Candida albicans was determined as 8 mm; in the experiment with Nakaseomyces glabratus it was 14 mm; in the experiment on Aspergillus niger it was 8 mm; in the experiment on Aspergillus parasiticus, 10 mm; in the experiment on Staphylococcus aureus it was 8 mm; in the experiment on Streptococcus pyogenes, 8 mm. For the same molecule, the zone of inhibition at 150 µg/mL in the experiment on Klebsiella pneumoniae and in the experiment with Pseudomonas aeruginosa was 8 mm in each case. Further, the IC50 with MCF7 was 23.5 µM; with HepG2, 34.9 µM.

With `COc1ccc(C2C3=C(N=c4s/c(=C\c5c[nH]c6ccc(Br)cc56)c(=O)n42)c2ccc(OC)cc2CC3)cc1` (stereo unspecified), the zone of inhibition at 150 µg/mL in the experiment with Candida albicans was determined as 8 mm; in the experiment on Nakaseomyces glabratus, 12 mm; with Aspergillus niger, 8 mm; with Aspergillus parasiticus, 10 mm; with Staphylococcus aureus, 8 mm; in the experiment on Streptococcus pyogenes, 8 mm. For the same molecule, the zone of inhibition at 150 µg/mL in the experiment on Klebsiella pneumoniae and in the experiment with Pseudomonas aeruginosa was 8 mm each time. For the same molecule, the IC50 in the experiment on MCF7 worked out at 7.72 µM; in the experiment on HepG2 it was 8.6 µM.

Take `COc1ccc2[nH]cc(/C=c3\sc4n(c3=O)C(c3ccc(Cl)cc3)C3=C(N=4)c4ccccc4CC3)c2c1` (stereo unspecified): the zone of inhibition at 150 µg/mL in the experiment on Candida albicans was 15 mm; in the experiment on Nakaseomyces glabratus, 16 mm; with Aspergillus niger, 18 mm; in the experiment with Aspergillus parasiticus, 18 mm; in the experiment on Staphylococcus aureus, 14 mm; with Streptococcus pyogenes, 8 mm. Moreover, the zone of inhibition at 150 µg/mL is 8 mm in the experiment with Klebsiella pneumoniae and 14 mm with Pseudomonas aeruginosa. The values for the IC50 in the experiment on MCF7 and with HepG2 were 20.7 µM and 27.7 µM, respectively.

As for `COc1ccc2c(c1)CCC1=C2N=c2s/c(=C\c3c[nH]c4ccccc34)c(=O)n2C1c1cccc([N+](=O)[O-])c1` (stereo unspecified), the zone of inhibition at 150 µg/mL with Candida albicans was found to be 8 mm; in the experiment on Nakaseomyces glabratus, 8 mm; in the experiment on Aspergillus niger, 12 mm; in the experiment with Aspergillus parasiticus, 8 mm; with Staphylococcus aureus, 8 mm; in the experiment on Streptococcus pyogenes, 8 mm. The zone of inhibition at 150 µg/mL with Klebsiella pneumoniae and with Pseudomonas aeruginosa was 8 mm each time. Further, the IC50 is above 200 µM with MCF7 and 70.3 µM with HepG2.

As for `COc1ccc2c(c1)CCC1=C2N=c2s/c(=C\c3c[nH]c4ccc(Br)cc34)c(=O)n2C1c1ccc(Cl)cc1` (stereo unspecified), the zone of inhibition at 150 µg/mL amounted to 8 mm in the experiment on Candida albicans; 10 mm in the experiment with Nakaseomyces glabratus; 10 mm with Aspergillus niger; 10 mm in the experiment with Aspergillus parasiticus; 8 mm with Staphylococcus aureus; 8 mm in the experiment with Streptococcus pyogenes. The zone of inhibition at 150 µg/mL in the experiment on Klebsiella pneumoniae and with Pseudomonas aeruginosa was 8 mm in each case. Also, the concentration for half-maximal inhibition (IC50) with MCF7 was 2.59 µM; in the experiment on HepG2, 11.6 µM.

For the molecule `O=c1/c(=C/c2c[nH]c3ccccc23)sc2n1C(c1ccc(Cl)cc1)C1=C(N=2)c2ccccc2CC1` (stereo unspecified), the zone of inhibition at 150 µg/mL in the experiment with Candida albicans came out at 8 mm; in the experiment on Nakaseomyces glabratus, 12 mm; in the experiment on Aspergillus niger, 12 mm; with Aspergillus parasiticus it was 12 mm; in the experiment on Staphylococcus aureus it was 12 mm; in the experiment on Streptococcus pyogenes, 8 mm. For the same molecule, the zone of inhibition at 150 µg/mL is 8 mm in the experiment with Klebsiella pneumoniae and 18 mm in the experiment with Pseudomonas aeruginosa. For the same molecule, the results for the IC50 with MCF7 and with HepG2 were 42.8 µM and 16.3 µM, respectively.

Turning to `COc1ccc2c(c1)CCC1=C2N=c2s/c(=C\c3c(C)[nH]c4ccccc34)c(=O)n2C1c1ccc(Cl)cc1` (stereo unspecified), the zone of inhibition at 150 µg/mL in the experiment on Candida albicans was 8 mm; with Nakaseomyces glabratus, 8 mm; in the experiment on Aspergillus niger it was 8 mm; in the experiment on Aspergillus parasiticus, 12 mm; in the experiment on Staphylococcus aureus, 8 mm; in the experiment with Streptococcus pyogenes, 8 mm. Moreover, the zone of inhibition at 150 µg/mL in the experiment on Klebsiella pneumoniae and in the experiment with Pseudomonas aeruginosa was 8 mm throughout. Besides, the concentration for half-maximal inhibition (IC50) was determined as 61.9 µM in the experiment with MCF7 and 38.8 µM in the experiment with HepG2.

For `COc1ccc2c(c1)CCC1=C2N=c2s/c(=C\c3c[nH]c4ccc(C)cc34)c(=O)n2C1c1cccc([N+](=O)[O-])c1` (stereo unspecified), the zone of inhibition at 150 µg/mL in the experiment on Candida albicans worked out at 8 mm; in the experiment with Nakaseomyces glabratus, 12 mm; in the experiment with Aspergillus niger, 8 mm; with Aspergillus parasiticus, 8 mm; in the experiment on Staphylococcus aureus it was 17 mm; in the experiment on Streptococcus pyogenes it was 17 mm. Further, the zone of inhibition at 150 µg/mL in the experiment on Klebsiella pneumoniae came to 17 mm; in the experiment with Pseudomonas aeruginosa it was 8 mm. The IC50 is above 200 µM in the experiment on MCF7 and 51.6 µM in the experiment on HepG2.

Regarding `COc1cccc2c1C(=O)c1c(O)c3c(c(O)c1C2=O)C[C@@](O)(C(=O)CO)C[C@@H]3O[C@H]1C[C@H](N)[C@H](O)[C@H](C)O1` [DOXORUBICIN], in the experiment on HepG2, the IC50 is 1.1 µM.

Regarding `COc1ccc2c(c1)CCC1=C2N=c2s/c(=C\c3c[nH]c4ccc(Br)cc34)c(=O)n2C1c1cccc([N+](=O)[O-])c1` (stereo unspecified), the zone of inhibition at 150 µg/mL was 8 mm with Candida albicans; 8 mm in the experiment with Nakaseomyces glabratus; 10 mm in the experiment with Aspergillus niger; 10 mm in the experiment with Aspergillus parasiticus; 19 mm in the experiment on Staphylococcus aureus; 16 mm in the experiment with Streptococcus pyogenes. For the same molecule, the values for the zone of inhibition at 150 µg/mL with Klebsiella pneumoniae and in the experiment with Pseudomonas aeruginosa were 17 mm and 8 mm, respectively. Moreover, the IC50 in the experiment on MCF7 and in the experiment with HepG2 was above 200 µM throughout.

`COc1ccc(C2C3=C(N=c4s/c(=C\c5c[nH]c6ccccc56)c(=O)n42)c2ccc(OC)cc2CC3)cc1` (stereo unspecified): the zone of inhibition at 150 µg/mL stood at 18 mm in the experiment on Candida albicans; 20 mm with Nakaseomyces glabratus; 18 mm in the experiment on Aspergillus niger; 18 mm in the experiment with Aspergillus parasiticus; 17 mm in the experiment with Staphylococcus aureus; 18 mm in the experiment on Streptococcus pyogenes. The zone of inhibition at 150 µg/mL in the experiment with Klebsiella pneumoniae amounted to 15 mm; in the experiment with Pseudomonas aeruginosa it was 8 mm. In addition, the results for the half-inhibitory concentration (IC50) in the experiment on MCF7 and in the experiment on HepG2 were 54.4 µM and 61.1 µM, respectively.
